Only some compounds are listed: those with a hit (about 2.4% of all), similar ones and a draw of the others.
Cardio protect = cardioprotection against H2O2-induced cell death, primary screen, uHTS, H9c2 cells, ATPLite luminescence | H9c2 cardiomyocytes, H2O2 injury protection, 2 h | protection from H2O2 cell death, % at 20 µM | actives 0.63% (n = 360,000) | AID 588492, 2011;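 active means compounds giving at least 50% protection of heart cells from peroxide-induced death in the single-dose screen, raw or plate-pattern-corrected value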
T cruzi inh = inhibitors of intracellular T. cruzi growth, primary screen, luminescence, NIH3T3 host cells; inhibition, % (concentration not given with the values); AID 1885, 2009; actives 1.4% (n = 300,000); T. cruzi beta-gal in NIH3T3, 90 h;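 active means mean inhibition across valid replicates above about 55%, limit read from the data; inconclusive means mean below that limit but half or more replicates reach it; inactive means mean below it, under half of replicates reach it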;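 further: signal also drops with host cell toxicity which is not excluded here; higher percent means less beta-gal luminescence so fewer parasites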
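Test system: β-gal T. cruzi (Tulahuen C4) inside NIH/3T3 cells / Quantity: 5,000 cells/well / Measured by: luminescence from GalScreen with 0.05% NP40, read after 60 min / Medium: DMEM plus 2% FBS / Measure: parasite load inhibition, % / Reagent: Tulahuen C4 trypomastigotes, 5000/well / Schedule: co-culture of at least 90 h after 3 h attachment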
PP5 inh = PP5 phosphatase inhibitors, primary screen, biochemical, fluorescence; Serine/threonine-protein phosphatase 5 (Homo sapiens), P53041; purified PP5c, OMFP substrate fluorescence; inhibition, % at 6.7 µM; actives 0.18% (n = 320,000); AID 1987, 2009;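 active means inhibition above the campaign's mean inhibition across all tested compounds plus 3 SD, cut at about 9.5% in these data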
Fh CTSL1 inh = Fasciola hepatica cathepsin L1 inhibitors, primary screen, counter-screen for PFM18AAP inhibitor project, biochemical, QFRET, fluorogenic peptide substrate; recombinant F. hepatica cathepsin L1, Z-Leu-Arg-MCA fluorescence; AID 1906, 2009; inhibition, % at 5.96 µM; actives 0.49% (n = 300,000);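 active means inhibition above the mean of all tested compounds plus 3 SD, set per screening campaign, cut at about 17% in these data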
JMJD2C inh = inhibitors of GASC-1 histone demethylase, primary screen, biochemical, fluorescence, DELFIA europium | GST-JMJD2C(1-420) H3K9me3 demethylation | inhibition, % at 2.35 µM | actives 0.069% (n = 330,000) | AID 2099, 2009;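 active means more than half of a compound's replicate wells show inhibition beyond 50%, single wells judged on their own value; inconclusive means some, but no more than half, of replicates pass 50% inhibition; inactive means no replicate passes 50% inhibition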;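 further: signal counts dimethyl H3K9 product captured on neutravidin plate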
pCIP destab = p/CIP-EGFP fusion destabilizers, primary screen, fluorescence, F442A cells | actives 0.01% (n = 290,000) | 16 h | decrease of EGFP signal, % at 10 µM;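 active means EGFP signal decrease of at least 30% at 10 µM or well 3 SD below plate mean, unless failing retest; inactive means the rest, including hits failing retest or dose response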
Each line names hits and unclear results; the compound was inactive in the other large screens.

O=C(C[C@H]1C/C=C\CC[C@H](Cc2ccc(F)cc2)C(=O)O[C@H](c2ccccc2)CNC1=O)N[C@H](CO)Cc1ccccc1	Cardio protect 90.2 (no result: T cruzi inh, PP5 inh, Fh CTSL1 inh, pCIP destab)
O=C1NC(c2cccs2)Nc2ccccc21 (stereo not drawn)	Cardio protect 66
Cc1cc(=O)[nH]c2cc(O)ccc12	none
CS(=O)(=O)c1ccc(C(=O)OCc2nnc(-c3ccccc3)o2)cc1[N+](=O)[O-]	T cruzi inh 75.7 (no result: PP5 inh, Fh CTSL1 inh)
C[N+]1=C(/C=C/Nc2ccccc2Cl)C(C)(C)c2ccccc21	none
CCCCCCn1c2c(c(=N)c3c1CCC3)CCC2	T cruzi inh 84
CC(C(=O)Nc1ccc(C#N)cc1)N1CCN(C(=O)C2CC2)CC1 (stereo not drawn)	none (no result: T cruzi inh, Fh CTSL1 inh, pCIP destab)
O=C(N/N=C/c1ccc(O)cc1O)/C(=C/c1ccccc1)CCO	Cardio protect 57
COc1ccc(Cl)cc1NC(=O)CN(C)C(=O)c1cccc2cccnc12	none (no result: T cruzi inh, PP5 inh, Fh CTSL1 inh, pCIP destab)
CC(=O)Nc1ccc(Nc2nc(C)nc3c2oc2ccccc23)cc1	none
CCOC(=O)[C@@H]1[C@H]2COc3ccc(Br)cc3[C@@H]2N2C(=O)N(c3ccc(C(F)(F)F)cc3)C(=O)[C@@]12C	none
COc1ccc([N+](=O)[O-])cc1NC(=O)COC(=O)Cn1cnc2ccccc2c1=O	none (no result: T cruzi inh, PP5 inh, Fh CTSL1 inh, pCIP destab)
CC1CCN(C(=O)CCNS(=O)(=O)c2ccc3c(c2)c(=O)n(C)c(=O)n3C)CC1	none
CN(C(=O)c1cccc(NC(=O)Cc2ccc(NC(=O)C3CCN(C(=O)c4ccccc4)CC3)cc2)c1)C1CCC1	none (no result: T cruzi inh, PP5 inh, Fh CTSL1 inh, JMJD2C inh, pCIP destab)
Cc1cc(C)cc(OCC(=O)Nc2ccncc2)c1	none
O=C(/C=C\c1ccccc1)NCC(=O)N/N=C/c1ccc(O)cc1O	Cardio protect 66
O=C(N/N=C/c1ccc(O)cc1O)c1ccncc1	none
Cc1nc2ccccc2c(=O)n1/N=C/c1c(O)ccc2oc3c(c12)CCCC3	Cardio protect 100
COc1ccccc1-c1csc(C(O)(c2ccccc2)C(F)(F)F)n1 (stereo not drawn)	none (no result: T cruzi inh, PP5 inh, Fh CTSL1 inh, JMJD2C inh, pCIP destab)
CCN(CC)c1ccc(CNc2nc3ccccc3n2CCN2CCCCC2)cc1	T cruzi inh 59.9
O=C(CNc1ccc2ccccc2c1)N/N=C/c1ccc([N+](=O)[O-])o1	T cruzi inh 68.5
CC(C)NC(=O)Cn1nc(C(F)(F)F)c2c1CCC2	none
CC[C@H](C)[C@H]1CNC(=S)N1CC1CCN(CCC23CC4CC(CC(C4)C2)C3)CC1	none (no result: T cruzi inh, PP5 inh, Fh CTSL1 inh, JMJD2C inh, pCIP destab)
CN1CCN(CCCNC(=O)c2ccc(/C=C3\Sc4ccccc4N(Cc4ccc(F)cc4)C3=O)cc2)CC1	T cruzi inh inconclusive (no result: PP5 inh, Fh CTSL1 inh)
Cc1ccc2[nH]c(=O)c(CN(CCCN3CCOCC3)C(=O)Nc3cccc(Cl)c3)cc2c1	none
Cc1ccc(S(=O)(=O)N2CCOCC2)cc1NC(=O)COC(=O)c1ccc(Br)o1	none (no result: T cruzi inh, PP5 inh, Fh CTSL1 inh, JMJD2C inh, pCIP destab)
O=C(NC(=S)Nc1ccccc1N1CCCC1)c1ccccc1[N+](=O)[O-]	none
O=C(N/N=C\c1cc(Cl)ccc1O)c1ccc(S(=O)(=O)N2CCCCC2)cc1	Cardio protect 62.8
CCNC(=O)C1CCCN1C(=O)C(CCCN=C(N)N)NC(=O)C(CC(C)C)NC(=O)C(Cc1cn(Cc2ccccc2)cn1)NC(=O)C(Cc1ccc(O)cc1)NC(=O)C(CO)NC(=O)C(Cc1c[nH]c2ccccc12)NC(=O)C(Cc1cnc[nH]1)NC(=O)C1CCC(=O)N1 (stereo not drawn)	Fh CTSL1 inh 40.1
CCOC(=O)c1cnc2ccc(C)cc2c1NCCO	none
COc1ccc(C(=O)Nc2nc(-c3cccs3)cs2)cc1	none
Nc1ccc2c(=O)[nH][nH]c(=O)c2c1	none (no result: T cruzi inh, PP5 inh, Fh CTSL1 inh, JMJD2C inh, pCIP destab)
Cc1nn(CC(=O)N2c3ccccc3NC(=O)C2(C)C)c(C)c1[N+](=O)[O-]	none
Cc1cc(SCC(=O)N/N=C/c2ccc(O)cc2O)c(C)cc1Br	T cruzi inh 62
COc1ccc2[nH]c(=O)c(CN(CC3CCCO3)S(=O)(=O)c3ccccc3F)cc2c1 (stereo not drawn)	Cardio protect 52.7
Cc1ccc(CNC(=O)CNC(=O)[C@@H]2Cc3ccccc3CN2)cc1	none
COc1ccc(Nc2nc3cc(-c4ccccc4C)sc3c(=O)n2C)cc1OC	none (no result: T cruzi inh, PP5 inh, Fh CTSL1 inh, JMJD2C inh, pCIP destab)
COc1ccc(CNC(=O)COC(=O)[C@H](Cc2ccccc2)NC(=O)c2cccs2)cc1	none (no result: T cruzi inh, PP5 inh, Fh CTSL1 inh, pCIP destab)
CC(=O)c1cccc(NC(=O)C2(C)Cc3c(-c4ccccc4)ccnc3O2)c1 (stereo not drawn)	none (no result: T cruzi inh, PP5 inh, Fh CTSL1 inh, JMJD2C inh, pCIP destab)
Cc1cc(C(=O)N/N=C/c2ccc([N+](=O)[O-])o2)c(C)o1	none
C=CCN=c1scc(C)n1/N=C/c1ccc(O)c(O)c1	Cardio protect 65
COCC(=O)Nc1ccc2c(c1)[C@@H]1C[C@H](CC(=O)OC)O[C@H](CO)[C@@H]1O2	none (no result: T cruzi inh, PP5 inh, Fh CTSL1 inh, JMJD2C inh, pCIP destab)
COc1ccc(NC(=O)C2C3C=CC4(O3)C2C(=O)N(CCN2CCCCC2)C4C(=O)NC2CCCCC2)cc1 (stereo not drawn)	Fh CTSL1 inh 40
Cc1ccc(C(=O)NC(=S)N(C)C2CCCCC2)cc1Br	T cruzi inh 59.9
CCCC(=O)NC(c1ccc(OC)cc1)c1ccc2cccnc2c1O (stereo not drawn)	T cruzi inh 74.4
O=C(CSc1ccc2nnc(-c3ccc(Cl)cc3)n2n1)N1CCCc2ccccc21	none
COc1ccc(Nc2cc(C)c3c(O)cccc3n2)cc1	T cruzi inh 59.7
Cc1onc(-c2c(F)cccc2Cl)c1C(=O)Nc1ccc(Cl)c(S(=O)(=O)N(C)C)c1	none (no result: T cruzi inh, Fh CTSL1 inh, pCIP destab)
O=C(CSc1nc2[nH]ncc2c(=O)n1-c1ccccc1)c1ccc2c(c1)OCCO2	Cardio protect 46
CC(C)(C)OC(=O)C[C@@H]1C/C=C\C[C@H](CC(=O)N[C@H](CO)Cc2ccccc2)C(=O)N[C@H](Cc2ccccc2)COC1=O	none (no result: T cruzi inh, PP5 inh, Fh CTSL1 inh, pCIP destab)
CC(C)Oc1cccc(C(=O)C2CCCN(Cc3cnc(N4CCCC4)s3)C2)c1 (stereo not drawn)	T cruzi inh 82.1
COCCn1c2nc(=O)n(-c3ccccc3)c(=O)c-2nc2ccccc21	none (no result: T cruzi inh, PP5 inh, Fh CTSL1 inh, JMJD2C inh, pCIP destab)
CCOc1ccc(NC(=O)CN2CC(c3ccccc3)CC2=O)cc1 (stereo not drawn)	none
COc1cccc(N2CCN(c3ccc4nnc(CCC(=O)N5CCC(C)CC5)n4n3)CC2)c1	none
COc1cc(C(CCN2CCOCC2)c2c(OC)cc(OC)c3c(-c4ccccc4)cc(=O)oc23)cc(OC)c1OC (stereo not drawn)	none (no result: T cruzi inh, PP5 inh, Fh CTSL1 inh, JMJD2C inh, pCIP destab)
CC(OC(=O)Cc1n[nH]c(=O)c2ccccc12)C(=O)Nc1ccc(F)cc1 (stereo not drawn)	Cardio protect 59.2 (no result: pCIP destab)
COc1cccc(/C=N/N2CCN(c3ccncc3S(=O)(=O)N3CCCCC3)CC2)c1	T cruzi inh 65.7
COc1ccccc1N=Cc1c(C)c(C#N)c2[nH]c3ccccc3n2c1=O	JMJD2C inh 58.5
O=C(Nc1ccc(Cl)c(Cl)c1)N(Cc1cccnc1)Cc1ccco1	T cruzi inh 55.7
CN1C=C/C(=C\c2cc[n+](C)c3ccccc23)c2ccccc21	T cruzi inh 55.9 (no result: PP5 inh, Fh CTSL1 inh)
O=C(Nc1ccc(Br)cc1)c1cccc(-n2cnnn2)c1	none
CCOC(=O)C1=C(CNCCc2ccc(Cl)cc2)NC(=O)NC1c1ccc2c(c1)OCO2 (stereo not drawn)	T cruzi inh 56.5
CCN(CC1CCCN(CCc2cccc(OC)c2)C1)C(=O)c1ccc(COC)o1 (stereo not drawn)	T cruzi inh 77.4
